From ChEMBL document CHEMBL1800019, “Highly potent activity of (1R,2R,6S)-3-methyl-6-(prop-1-en-2-yl)cyclohex-3-ene-1,2-diol in animal models of Parkinson's disease” (2011)
The source made the active and inactive calls. No cut-off for these calls is given here.

Tests used:
Mus musculus [1] = assay: Antiparkinsonian effect against MPTP-induced hypokinesia in C57/BL6 mouse assessed as number of locomotory acts at 20 mg/kg, po administered 15 mins after 30 mg/kg, ip MPTP challenge measured after 1.5 hrs of compound administration for 2 mins (reference value: 84.1 +/- 1.9 locomotor acts); assay type: functional, C57Bl/6
Summary of the method: (§1)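 Male C57BL/6 mice (25–30 g) were given MPTP 0.17 mmol/kg (30 mg/kg) ip and, 15 min later, test agent 0.12 mmol/kg (20 mg/kg) po. Controls received saline. An open-field test (Tru Scan) was run 1.5 h after MPTP for 2 min, recording acts, locomotion time, distance, speed, upright postures and explored holes.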

Mus musculus [2] = assay: Antiparkinsonian effect against MPTP-induced hypokinesia in C57/BL6 mouse assessed as movement speed at 20 mg/kg, po administered 15 mins after 30 mg/kg, ip MPTP challenge measured after 1.5 hrs of compound administration for 2 mins (reference value: 2.3 +/- 0.2 cm/s); assay type: functional, C57Bl/6; summary of the method: as §1
Mus musculus [3] = assay: Antiparkinsonian effect against MPTP-induced hypokinesia in C57/BL6 mouse assessed as number of upright postures at 20 mg/kg, po administered 15 mins after 30 mg/kg, ip MPTP challenge measured after 1.5 hrs of compound administration for 2 mins (reference value: 6.5 +/- 1.3 upright postures); assay type: functional, C57Bl/6; summary of the method: as §1
Mus musculus [4] = assay: Antiparkinsonian effect against MPTP-induced hypokinesia in C57/BL6 mouse assessed as time of locomotory activity at 20 mg/kg, po administered 15 mins after 30 mg/kg, ip MPTP challenge measured after 1.5 hrs of compound administration for 2 mins (reference value: 58.3 +/- 3.9 sec); assay type: functional, C57Bl/6; summary of the method: as §1
Mus musculus [5] = assay: Antiparkinsonian effect against MPTP-induced hypokinesia in C57/BL6 mouse assessed as movement distance at 20 mg/kg, po administered 15 mins after 30 mg/kg, ip MPTP challenge […] for 2 mins (reference value: 276.8 +/- 27.8 cm); assay type: functional, C57Bl/6
Mus musculus [6] = assay: Antiparkinsonian effect against MPTP-induced hypokinesia in C57/BL6 mouse assessed as number of holes explored at 20 mg/kg, po administered 15 mins after 30 mg/kg, ip MPTP challenge measured after 1.5 hrs of compound administration for 2 mins (reference value: 15.6 +/- 3.3 holes explored); assay type: functional, C57Bl/6; summary of the method: as §1
Rattus norvegicus [7] = assay: Antiparkinsonian effect against MPTP-induced hypokinesia in Wistar rat assessed as number of holes explored at 10 mg/kg, po administered 30 days post 20 mg/kg, ip MPTP challenge measured on 30th day 2 hrs post compound administration for 2 mins (reference value: 4.6 +/- 0.9 holes explored); assay type: functional
Rattus norvegicus [8] = assay: Antiparkinsonian effect against MPTP-induced hypokinesia in Wistar rat assessed as number of upright postures at 10 mg/kg, po administered 30 days post 20 mg/kg, ip MPTP challenge measured on 30th day 2 hrs post compound administration for 2 mins (reference value: 14.6 +/- 1.8 upright postures); assay type: functional
Rattus norvegicus [9] = assay: Antiparkinsonian effect against MPTP-induced hypokinesia in Wistar rat assessed as movement distance at 10 mg/kg, po administered 30 days post 20 mg/kg, ip MPTP challenge measured on 30th day 2 hrs post compound administration for 2 mins (reference value: 367 +/- 21.2 cm); assay type: functional
Rattus norvegicus [10] = assay: Antiparkinsonian effect against MPTP-induced hypokinesia in Wistar rat assessed as time of locomotory activity at 10 mg/kg, po administered 30 days post 20 mg/kg, ip MPTP challenge measured on 30th day 2 hrs post compound administration for 2 mins (reference value: 69.7 +/- 2.1s); assay type: functional
Rattus norvegicus [11] = assay: Antiparkinsonian effect against MPTP-induced hypokinesia in Wistar rat assessed as number of locomotory acts at 10 mg/kg, po administered 30 days post 40 mg/kg, ip MPTP challenge measured on 30th day 2 hrs post compound administration for 2 mins (reference value: 80.3 +/- 2.5 locomotor acts)
Mus musculus [12] = assay: Antiparkinsonian effect against MPTP-induced hypokinesia in C57/BL6 mouse assessed as number of locomotory acts at 20 mg/kg, po administered 24 hrs after 4 X 20 mg/kg, ip MPTP challenge measured after 2 hrs of compound administration for 2 mins (reference value: 73.3 +/- 2.3 locomotor acts); assay type: functional, C57Bl/6
Mus musculus [13] = assay: Antiparkinsonian effect against MPTP-induced hypokinesia in C57/BL6 mouse assessed as time of locomotory activity at 20 mg/kg, po administered 24 hrs after 4 X 20 mg/kg, ip MPTP challenge measured after 2 hrs of compound administration for 2 mins (reference value: 90.0 +/- 1.4 sec); assay type: functional, C57Bl/6
Rattus norvegicus [14] = assay: Antiparkinsonian effect against MPTP-induced hypokinesia in Wistar rat assessed as number of locomotory acts at 20 mg/kg, po administered 30 days post 20 mg/kg, ip MPTP challenge measured on 30th day 2 hrs post compound administration for 2 mins (reference value: 80.3 +/- 2.5 locomotor acts); assay type: functional
Mus musculus [15] = assay: Antiparkinsonian effect against MPTP-induced hypokinesia in C57/BL6 mouse assessed as movement speed at 20 mg/kg, po administered 24 hrs after 4 X 20 mg/kg, ip MPTP challenge measured after 2 hrs of compound administration for 2 mins (reference value: 4.6 +/- 0.2 cm/s); assay type: functional, C57Bl/6
Rattus norvegicus [16] = assay: Antiparkinsonian effect against MPTP-induced hypokinesia in Wistar rat assessed as time of locomotory activity at 20 mg/kg, po administered 30 days post 40 mg/kg, ip MPTP challenge measured on 30th day 2 hrs post compound administration for 2 mins (reference value: 69.7 +/- 2.1 sec)
Rattus norvegicus [17] = assay: Antiparkinsonian effect against MPTP-induced hypokinesia in Wistar rat assessed as number of upright postures at 20 mg/kg, po administered 30 days post 40 mg/kg, ip MPTP challenge measured on 30th day 2 hrs post compound administration for 2 mins (reference value: 14.6 +/- 1.8 upright postures)
Rattus norvegicus [18] = assay: Antiparkinsonian effect against MPTP-induced hypokinesia in Wistar rat assessed as movement distance at 20 mg/kg, po administered 30 days post ip MPTP challenge measured on 30th day 2 hrs post compound administration for 2 mins (reference value: 367 +/- 21.2 cm)
Mus musculus [19] = assay: Antiparkinsonian effect against MPTP-induced hypokinesia in C57/BL6 mouse assessed as number of upright postures at 20 mg/kg, po administered 24 hrs after 4 X 20 mg/kg, ip MPTP challenge measured after 2 hrs of compound administration for 2 mins (reference value: 24.9 +/- 3.3 upright postures); assay type: functional, C57Bl/6
Rattus norvegicus [20] = assay: Inhibition of haloperidol-induced catalepsy in Wistar rat at 20 mg/kg, po administered 10 mins before haloperidol challenge measured for 30 to 240 mins; assay type: functional, organism-based; parameters: dose 20 mg/kg
Summary of the method: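 Male Wistar rats (six per group) were dosed po with 0.12 mmol/kg (20 mg/kg), and 10 min later received haloperidol 4.0 μmol/kg (1.5 mg/kg) ip in saline. Controls received haloperidol only. Immobility time on parallel bars was recorded at 30, 60, 120, 180 and 240 min at rt. Total catalepsy duration and % cataleptic animals were scored.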

Rattus norvegicus [21] = assay: Antiparkinsonian effect against MPTP-induced hypokinesia in Wistar rat assessed as number of holes explored at 20 mg/kg, po administered 30 days post ip MPTP challenge measured on 30th day 2 hrs post compound administration for 2 mins (reference value: 4.6 +/- 0.9 holes explored)
Mus musculus [22] = assay: Antiparkinsonian effect against MPTP-induced hypokinesia in C57/BL6 mouse assessed as movement distance at 20 mg/kg, po administered 24 hrs after 4 X 20 mg/kg, ip MPTP challenge measured after 2 hrs of compound administration for 2 mins (reference value: 556.7 +/- 19.6 cm); assay type: functional, C57Bl/6
Mus musculus [23] = assay: Antiparkinsonian effect against MPTP-induced hypokinesia in C57/BL6 mouse assessed as number of holes explored at 20 mg/kg, po administered 24 hrs after 4 X 20 mg/kg, ip MPTP challenge measured after 2 hrs of compound administration for 2 mins (reference value: 4.1 +/- 1.1 holes explored); assay type: functional, C57Bl/6
Rattus norvegicus [24] = assay: Antiparkinsonian effect against MPTP-induced hypokinesia in Wistar rat assessed as movement speed at 20 mg/kg, po administered 30 days post ip MPTP challenge measured on 30th day 2 hrs post compound administration for 2 mins (reference value: 3.0 +/- 0.2 cm/s)

Row | SMILES | Activity (Mus musculus [1]) | Activity (Mus musculus [2]) [cm/s] | Activity (Mus musculus [3]) | Time (Mus musculus [4]) [s] | Movement distance (Mus musculus [5]) [cm] | Activity (Mus musculus [6]) | other results
1 | C=C(C)[C@@H]1CC=C(C)[C@@H](O)[C@H]1O | 64.9 | 1.7 | 4 | 45.5 | 212.4 | 3.5 | –
2 | C=C(C)[C@@H]1CC=C(C)[C@H](O)[C@@H]1O | 28.5 | 0.4 | 1.7 | 15 | 55.9 | 0.9 | –
3 | C=C(C)[C@H]1CC=C(C)[C@H](O)[C@H]1O | 57.9 | 1.1 | 2.5 | 34.9 | 147.8 | 4.4 | –
4 | C=C(C)[C@H]1CC=C(C)[C@@H](O)[C@@H]1O | 65.5 | 1.3 | 4.7 | 46.9 | 158.8 | 3.9 | –
5 | C=C(C)[C@H]1CC=C(C)[C@H](O)[C@@H]1O | 80.2 | 1.2 | 3.1 | 55.6 | 245.9 | 14.4 | –
6 | N[C@@H](Cc1ccc(O)c(O)c1)C(=O)O [LEVODOPA] | – | – | – | – | – | – | Activity (Rattus norvegicus [7]): 4.6; Activity (Rattus norvegicus [8]): 9.6; Activity (Rattus norvegicus [9]): 316.8 cm; Time (Rattus norvegicus [10]): 65.1 s; Activity (Rattus norvegicus [11]): 86
7 | C=C(C)[C@@H]1CC=C(C)[C@@H](O)[C@@H]1O | 78.6 | 2.7 | 3.2 | 64 | 332.6 | 13.1 | Activity (Mus musculus [12]): 80.5; Time (Mus musculus [13]): 74.8 s; Activity (Rattus norvegicus [14]): 81.9; Activity (Mus musculus [15]): 3.6 cm/s; Time (Rattus norvegicus [16]): 62.6 s; Activity (Rattus norvegicus [17]): 10.7; Activity (Rattus norvegicus [18]): 305.6 cm; Activity (Mus musculus [19]): 14.8; inhibition (Rattus norvegicus [20]): Active; Activity (Rattus norvegicus [21]): 4.3; Activity (Mus musculus [22]): 439.6 cm; Activity (Mus musculus [23]): 6.5; Activity (Rattus norvegicus [24]): 2.5 cm/s
8 | C=C(C)[C@H]1CC=C(C)[C@@H](O)[C@H]1O | 82.4 | 2.1 | 7.9 | 56.6 | 257.7 | 8.1 | –
9 | C=C(C)[C@@H]1CC=C(C)[C@H](O)[C@H]1O | 77.4 | 2.1 | 10.3 | 55.7 | 253.3 | 8.1 | –
